From PubChem
FLuc stim CS = firefly luciferase counter-screen for stimulation assays; ATPlite luciferase biochemical, luminescence, 10 min; 0 = ATP-free wells, 1 = DMSO control; activation factor at 10 µM; 200,000 tested, under 10 active; AID 1027;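 active means luciferase activation factor, scaled between plate controls, of at least 2 with compound at 10 µM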
Target sequence (P08659 whole entry, looked up): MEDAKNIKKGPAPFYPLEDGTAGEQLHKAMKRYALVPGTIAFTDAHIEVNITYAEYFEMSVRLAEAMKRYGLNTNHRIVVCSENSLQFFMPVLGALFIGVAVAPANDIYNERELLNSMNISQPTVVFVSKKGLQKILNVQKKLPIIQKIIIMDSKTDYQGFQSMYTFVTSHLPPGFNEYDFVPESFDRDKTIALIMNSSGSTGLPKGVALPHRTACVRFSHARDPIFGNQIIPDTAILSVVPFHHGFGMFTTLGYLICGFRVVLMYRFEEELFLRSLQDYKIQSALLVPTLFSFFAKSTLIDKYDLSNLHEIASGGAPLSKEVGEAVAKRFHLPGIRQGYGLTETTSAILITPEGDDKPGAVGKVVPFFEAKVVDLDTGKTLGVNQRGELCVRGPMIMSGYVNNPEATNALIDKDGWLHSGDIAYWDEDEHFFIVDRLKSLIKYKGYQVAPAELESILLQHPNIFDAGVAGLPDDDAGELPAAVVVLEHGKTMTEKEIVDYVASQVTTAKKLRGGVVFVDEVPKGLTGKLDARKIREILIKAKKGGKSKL
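Material: Luciferase/luciferin reagent mix | Doses: Test compounds dosed from 2 mM stocks in 100% DMSO | Timing: 10 min incubation after luciferase reagent addition, room temperature | Measured by: Luminescence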
HSP90 refold inh = inhibitors of HSP90 luciferase refolding in rabbit reticulocyte lysate; luciferase refolding luminescence, 3 h; inhibition, % at 5.6 µM; actives 0.91% (n = 290,000); AID 1789;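 active means inhibition above the screen-wide mean plus 3 SD, computed separately per campaign, cut at about 16% in these data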;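 further: inhibitors lower the luminescence because luciferase stays unfolded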
TRAIL sens C8 = sensitizes caspase-8 expressing cells to TRAIL; NB7+C8 cells + TRAIL, ATPlite viability luminescence; inhibition (viability loss, TRAIL sensitization), % at 10 µM; actives 1% (n = 360,000); AID 624354;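 active means compounds causing at least 50% loss of cell viability in the single-dose screen, relative to plate controls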
PPC-1+TRAIL kill = PPC-1 cancer cell killing with TRAIL present; PPC-1 cells + TRAIL, ATPLite viability luminescence; cell killing (% activity), % at 4 µM or 5 µM; actives 0.41% (n = 220,000); AID 1443;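 active means cell killing above 50% in the first pass at 4 µM, then a duplicate retest at 5 µM averaging 50% or more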
STAT3 blocker = STAT3 signaling inhibition. U3A cells, IL-6 STAT3-luciferase reporter, luminescence; host cell line lacks STAT1. inhibition, % at 5.5 µM. actives 0.89% (n = 190,000). AID 862;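 active means inhibition above the mean inhibition across all screened compounds plus 3 SD, cut at about 44% in these data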
FLuc inh counter = inhibits firefly luciferase, flagging false hits in luciferase inhibition screens; P08659; ATPLite firefly luciferase biochemical luminescence, 10 min; inhibition, % at 10 µM; actives 1.5% (n = 200,000); AID 1006;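 active means inhibition above about 50% when tested at 10 µM, limit read from the data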
Hits are given with their value; . = inactive; / = not tested or not shown. Hits are enriched below; roughly 2.2% of the tested compounds scored in any of these assays.

SMILES	FLuc stim CS	HSP90 refold inh	TRAIL sens C8	PPC-1+TRAIL kill	STAT3 blocker	FLuc inh counter
CC(C)(C)C1CCc2sc(C(=O)NNC(=O)CCl)cc2C1 (configuration not stated)	.	.	88	.	.	57
O=C(OCn1ncc(Cl)c(Cl)c1=O)c1cccc(C(F)(F)F)c1	.	.	94	.	.	.
O=c1c2ccccc2nnn1CSc1nnc2sc3ccccc3n12	.	.	/	.	.	57.7
Cc1ccc(S(=O)(=O)Nc2ccc(O)c(Sc3ncn[nH]3)c2)cc1	.	.	.	.	.	.
COc1cccc(CN(C)C(=O)CSC(C)C(=O)Nc2cc(C)on2)c1OC (configuration not stated)	/	/	.	/	/	/
Cn1c2ccccc2c(=O)c2cc(C#CC3=CCCCC3)ccc21	/	/	.	/	/	/
COc1ccc2c(c1)CC/C2=N\OC(=O)c1cccc(C)c1	.	.	.	.	.	78
O=C(/C=C/c1ccccc1)NC(NC(=S)Nc1ccc(Cl)cc1)C(Cl)(Cl)Cl (configuration not stated)	.	.	52	.	.	.
COC(=O)c1cccc(CSc2nc3ccccc3[nH]2)c1	.	.	.	.	.	60
CC(=O)Oc1ccc2c(C)cc(=O)oc2c1	.	.	.	.	.	.
O=C(Nc1ccc2c(c1)OCCO2)c1cccc2nc3ccccc3nc12	.	.	60.1	.	.	.
Cc1ccc(C(=O)Nc2nc(C(N)Cc3ccc(C(F)(F)F)cc3)cs2)cc1 (configuration not stated)	/	/	.	/	/	/
Cc1ccc(-c2ccc(OCC(=O)N3CCOCC3)cc2)cc1	.	.	.	.	.	.
c1ccn(-c2ccc(-c3ccn[nH]3)cc2)c1	.	.	.	.	.	52
CSc1ccc(NC(=O)C2(C)CCN2C(=O)c2ccccc2CCc2ccccc2)cc1 (configuration not stated)	/	/	.	/	/	/
CCOC(=O)C1CCN(c2c(N3CCCCCC3)c(=O)c2=O)CC1	.	.	.	.	.	.
O=C(c1ccccc1)n1c(=O)cc[nH]c1=O	/	/	.	/	/	/
Oc1[nH]c2ccccc2c1N=Nc1ccccn1	/	/	.	/	/	/
COc1ccc(-c2cn3cc(C)ccc3n2)cc1Br	.	.	75	87	.	94
COc1ccccc1-c1oc2ccccc2c1C#CC1(O)CCCCC1	/	/	.	/	/	/
CNC(=O)c1c(C)[nH]c(=S)c(C#N)c1-c1ccco1	/	.	.	.	/	/
CC(=O)c1cccc(NC(=O)COC(=O)c2n[nH]c3ccccc23)c1	.	.	.	.	.	.
O=C1c2ccccc2C(=O)N1/N=C/c1ccc(O)c(O)c1	.	.	.	.	.	74
Cc1noc(C)c1COC(=O)c1ccc2c(c1)OCO2	.	.	.	.	.	.
CCCC1(CC)C(=O)NC(=O)N=C1N (configuration not stated)	/	/	.	/	/	/
SMILES	FLuc stim CS	HSP90 refold inh	TRAIL sens C8	PPC-1+TRAIL kill	STAT3 blocker	FLuc inh counter
CCC1CCCCN1S(=O)(=O)c1ccc(NC(=O)c2ccncc2)cc1 (configuration not stated)	/	.	.	/	/	/
C(=N\NC1=Nc2cccc3cccc1c23)/c1ccccc1	.	.	50	.	.	67
Cc1cc(C)cc(N2C(N)=NC(N)=NC2c2ccccc2F)c1 (configuration not stated)	/	.	70	/	/	/
O=C(CSc1nnc(-c2cccs2)o1)c1cccs1	.	.	.	.	.	.
CC(C)(C)OC(=O)NCc1ccc(NC(=O)c2nc[nH]c2C(=O)N[C@@H](Cc2ccccc2)C(=O)OCc2ccccc2)cc1	/	/	82.6	.	/	/
CC(C)C(=O)N1CCC1(C)C(=O)Nc1nc2ccccc2[nH]1 (configuration not stated)	/	/	.	/	/	/
COc1ccc(O)c(/C=N/N=C2/C(=O)Nc3ccccc32)c1	.	.	.	.	.	81
COc1ccc2c(c1)CC/C2=N\OC(=O)c1ccccc1C	.	.	.	.	.	75
COc1ccc(/C=C/C(=O)c2cc3c(cc2N)OCO3)cc1	.	.	.	.	.	79
O=C(COC(=O)c1cccnc1Cl)c1ccc(Cl)cc1Cl	.	.	.	.	.	77.7
COc1cccc(CN2CC(C(=O)N(C)C3CCOCC3)CCC2=O)c1 (configuration not stated)	/	.	.	/	/	/
COc1cc(C)c(Cl)cc1S(=O)(=O)NCc1ccccn1	/	.	.	/	/	/
